Most compounds without a hit are left out; they make up all but 3.7% or so of the library.
SR-BI DiI inh – inhibitors of SR-BI mediated HDL lipid uptake, primary screen, ldlA[mSR-BI] cells, fluorescence, single point; Scavenger receptor class B member 1 (Mus musculus), Q61009; ldlA[mSR-BI] CHO cells, DiI-HDL uptake fluorescence, 3 h; inhibition, % at 12.5 µM; hit rate 0.96% among 320,000; AID 488896, 2010;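 active = mean replicate inhibition of at least 70% and a set share of replicates each scoring 70 or more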;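 also: 0% = median of neutral control wells and 100% = median of positive control wells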
GASC-1 inh – inhibitors of GASC-1 histone demethylase, primary screen, biochemical, fluorescence, DELFIA europium; Lysine-specific demethylase 4C (Homo sapiens), Q9H3R0; inhibition, % at 2.35 µM; hit rate 0.069% among 330,000; GST-JMJD2C(1-420) H3K9me3 demethylation;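 active = more than half of a compound's replicate wells show inhibition beyond 50%, single wells judged on their own value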;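 also: signal counts dimethyl H3K9 product captured on neutravidin plate; 0% = median of DMSO wells and 100% = 0.3 times that DMSO median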
Target sequence (Q9H3R0 1-420 limits assumed): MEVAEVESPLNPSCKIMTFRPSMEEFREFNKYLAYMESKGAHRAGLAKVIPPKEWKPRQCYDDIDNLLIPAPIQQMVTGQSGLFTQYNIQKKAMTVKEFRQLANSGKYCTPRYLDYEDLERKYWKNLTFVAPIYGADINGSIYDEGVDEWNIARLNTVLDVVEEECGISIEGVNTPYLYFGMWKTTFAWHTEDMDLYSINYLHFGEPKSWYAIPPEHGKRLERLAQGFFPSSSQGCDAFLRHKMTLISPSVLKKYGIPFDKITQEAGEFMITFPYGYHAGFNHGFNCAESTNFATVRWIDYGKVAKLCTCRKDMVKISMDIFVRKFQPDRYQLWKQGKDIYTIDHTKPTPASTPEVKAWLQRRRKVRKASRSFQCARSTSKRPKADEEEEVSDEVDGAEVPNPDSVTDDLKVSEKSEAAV
GAA850 FXN act – FXN promoter activators, primary screen, cell-based, luciferase luminescence, HEK293 lucGAA850 | HEK293 lucGAA850 FXN promoter luciferase reporter, 24 h; percent of 10 µM SAHA response | activation, % at 6 µM | hit rate 0.56% among 360,000 | AID 540364, 2011;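 active = activation above the average of all compounds screened plus 3 SD, cutoff fixed separately per campaign, cut at about 7.5% in these data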;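 also: 0% = DMSO wells and 100% = 10 µM SAHA wells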
SR-BI DiI-HDL act – activators of SR-BI mediated DiI-HDL uptake, primary screen, ldlA[mSR-BI] CHO cells, DiI fluorescence; 3 h; 100 = double the neutral-control signal; activation, % at 12.5 µM; hit rate 0.096% among 320,000;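 active = mean replicate activation of at least 60% and every replicate at or above 60%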;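 also: 0% = median plate neutral-control signal and 100% = twice that signal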
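Material – SR-BI-overexpressing, LDLR-lacking CHO cells · Medium – BSA-supplemented, HEPES-buffered Ham's F12, pH 7.4 · Doses – single concentration · Times – compound with DiI-HDL co-incubation, 3 h at 37 °C · Measured by – bottom-read fluorescence, 550/595 nm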
AHR act – AHR activators, primary screen, cell-based, luminescence, luciferase reporter, human. activation, % at 5 µM. AHR-responsive luciferase reporter cells. AID 2796, 2010. hit rate 2.5% among 320,000; in the data active = activation above about 47%;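 also: 0% = vehicle wells and 100% = reference agonist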
AHR act cf – AHR activators, confirmation, cell-based, luminescence, luciferase reporter, human. shares compounds with AHR act. human cells, AHR-responsive luciferase reporter. activation, % at 9 µM. hit rate 87% among 2,300; in the data active = activation above about 49%;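 also: HepG2 hepatoma cells carrying a DRE-driven firefly luciferase reporter; 0% = vehicle wells and 100% = reference agonist wells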
PXR act counter – human PXR activators, counter-screen for AHR activator project, cell-based, luciferase luminescence; shares compounds with AHR act; cell-based PXR reporter; activation, % at 11.6 µM; hit rate 88% among 2,300; AID 434939, 2010; in the data active = activation above about 11%;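 also: human hepatoma DPX-2 cells expressing full-length human PXR; 0% = DMSO and 100% = reference agonist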
An asterisk follows results filed as active; · = not tested or not shown.

SMILES	SR-BI DiI inh	GASC-1 inh	GAA850 FXN act	SR-BI DiI-HDL act	AHR act	AHR act cf	PXR act counter
CCCCn1c(=O)[nH]c(=O)c2c1nc(-c1ccccn1)n2CC	-12	3	1	12	12	·	·
Cc1cc(C(=O)Nc2cccc([N+](=O)[O-])c2C)cs1	-18	-2	1	18	-6	·	·
CNC(=O)c1ccsc1NC(=O)c1sc2ccccc2c1Cl	23	7	4	-23	120*	116*	19*
COc1ccc(C(=O)N(C)C2CCCCC2)cc1S(=O)(=O)N1CCOCC1	-7	-5	0	7	0	·	·
Cc1ccccc1-n1c(SCc2ccccn2)nc2n[nH]c(C)c2c1=N	-7	6	6	7	66*	·	·
Fc1ccc(C2CCCN2Cc2nc(Cc3ccccc3)no2)cc1 (stereo not given)	·	-9	1	·	1	·	·
C(=C\c1nc(N2CCCC2)c2ccccc2n1)/c1ccccc1	56	6	6	-56	162*	145*	45*
CN(C)S(=O)(=O)Oc1ccsc1C(=O)Nc1ccc(Cl)c(Cl)c1	24	2	-1	-24	90*	122*	35*
CC(C)=NNc1nc(-c2ccccc2)cs1	-34	-7	1	34	102*	107*	15*
Cc1cc(C)c(C#N)c(Nc2ccc3c(c2)OCCO3)n1	·	7	2	·	86*	103*	22*
C[C@H](CO)N1C[C@H](C)[C@@H](CN(C)C)Oc2c(NS(=O)(=O)c3cccs3)cccc2C1=O	-17	6	3	17	1	·	·
O=C(NCc1ccncc1)Nc1cc(Cl)ccc1Cl	-31	1	0	31	97*	63*	26*
CCOc1ccc(OCCn2c(=S)[nH]c3c(N)ncnc32)cc1	-5	5	3	5	14	·	·
O=C(COC(=O)CC(c1ccccc1)c1ccccc1)NCc1ccc(Cl)cc1	-21	-9	-4	21	0	·	·
C/C(=N\NC(=O)c1c[nH]c2ccccc12)c1ccco1	-11	15	5	11	92*	159*	24*
C=CCn1c(=N)n(CC(=O)c2ccccc2)c2ccccc21	-17	2	-1	17	102*	88*	47*
O=C(N/N=C/c1c[nH]c2c1ccc1ccccc12)c1ccc([N+](=O)[O-])cc1	2	8	1	-2	105*	79*	11*
O=C(CC1C(=O)Nc2ccccc2N1CC(=O)N1CCCC1)Nc1ccc(Br)cc1 (stereo not given)	21	·	-1	-21	92*	100*	37*
COc1ccccc1-c1cc(C(F)(F)F)nc(S(=O)(=O)CCCC(=O)O)n1	-15	-2	0	15	-1	·	·
Cn1c(N=Nc2ccccc2)nc2ccccc21	-18	-21	-5	18	138*	98*	10
CC(=O)c1ccc(NC(=O)c2cc(Cl)nc3ccccc23)cc1	25	-3	1	-25	96*	82*	·
Cc1[nH]nc(N)c1-c1ccc(Cl)cc1	-30	1	2	30	2	·	·
Cc1ccsc1/C=N/Nc1nc(Cl)c(Cl)cc1Cl	30	17	6	-30	63*	·	·
O=c1oc2ccccc2n1CCc1ccccc1	-13	7	1	13	94*	100*	34*
Cc1cc2n(n1)SC(Nc1ccc(F)c(Cl)c1)N2 (stereo not given)	2	-10	2	-2	89*	106*	52*
SMILES	SR-BI DiI inh	GASC-1 inh	GAA850 FXN act	SR-BI DiI-HDL act	AHR act	AHR act cf	PXR act counter
C=CCn1cc(/C=N/NC(=O)COc2cccc3cccnc23)c2ccccc21	10	-2	2	-10	82*	36	38*
Clc1cc(Cl)c2nc(N3CCCCC3)sc2c1	7	-1	5	-7	25	·	·
O=C(Nc1cccc(Cl)c1)c1cccnn1	-10	-3	0	10	109*	82*	·
COc1cccc(-n2c(SCC(=O)NCC3CCCO3)nc3c([nH]c4ccccc43)c2=O)c1 (stereo not given)	-5	7	-2	·	88*	128*	89*
CCOC(=O)c1[nH]c2ccc(F)cc2c1NC(=O)c1ccccc1C(=O)O	-1	8	3	1	·	·	·
c1ccc(-c2nnc3sc(-c4csc5c4CCCC5)nn23)cc1	22	24	7	-22	97*	136*	38*
CCCS(=O)(=O)Nc1cccc(-c2nc3cccnc3s2)c1	32	-9	6	-32	91*	99*	40*
CCC(C)(C)n1nnnc1CN(Cc1ccco1)Cc1cc2cc3c(cc2[nH]c1=O)OCO3	5	-5	0	-5	107*	86*	147*
COc1ccnc2c1c(=O)n(Cc1ccc(F)cc1)c(=O)n2C	-17	5	2	17	2	·	·
Cc1nnc(Nc2ccc(F)cc2)c2ccccc12	-5	0	2	5	42	·	·
COc1ccc(C(=O)N/N=C/c2sc(N3CCOCC3)nc2-c2ccccc2)cc1OC	57	-15	-2	-57	5	·	·
CN(C)CC(=O)c1c(N)n(Cc2ccccc2)c(=O)n(C)c1=O	-12	0	2	12	-1	·	·
O=C(CCCOc1ccc(Cl)cc1Cl)NN1CCOCC1	-9	-15	0	9	-1	·	·
CCOc1cc2nc(-c3ccc(OC)c(OC)c3)nc(NCCCN3CCOCC3)c2cc1OC	-24	3	-3	24	101*	120*	17*
Cc1ccc(-c2csc(-c3ccncc3)n2)cc1	1	-2	3	-1	80*	96*	8
O=C1Nc2ccccc2C1c1ncc(C(F)(F)F)cc1Cl (stereo not given)	-6	-11	2	6	90*	30	21*
Nc1c2nc(-c3ccccc3Cl)[nH]c(=O)c2nc(=O)n1-c1ccccc1	·	9	6	·	87*	95*	19*
C=CCn1c(=N)n(CC(=O)c2ccc(Br)cc2)c2ccccc21	4	3	1	-4	86*	96*	31*
Cc1cccc(N/C=C/c2onc(C)c2[N+](=O)[O-])c1	4	5	5	-4	17	·	·
N#C/C(=C/c1ccccc1)c1nn(CCO)c(N)c1C#N	5	-3	2	-5	120*	91*	·
CC(NC(=O)Cc1ccccc1)C(=O)O (stereo not given)	-9	-1	-1	9	0	·	·
